Measurements as given in ChEMBL document CHEMBL1138494, “Human glucagon receptor antagonists with thiazole cores. A novel series with superior pharmacokinetic properties” (J Med Chem, 2009).
Activity calls are given as the source filed them. The calls are words filed in the database; no cut-off is given here.

How the values were obtained:
[1] = Clearance in fasted Beagle dog at 0.25 mg/kg, iv and 0.5 mg/kg, po; format: ADME, organism-based, Canis lupus familiaris; settings: in vivo
In short: (§1)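 Dogs were dosed at 0.25 mg/kg iv and 0.5 mg/kg po, and plasma concentration was followed over time. Half-life came from the iv arm; clearance, Cmax and Tmax were also derived.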

[2] = Cmax in fasted Beagle dog at 0.25 mg/kg, iv and 0.5 mg/kg, po; format: ADME, organism-based, Canis lupus familiaris; settings: in vivo; in short: as §1
[3] = organism: Homo sapiens; test: Selectivity for human recombinant glucagon receptor over human GLP1R
[4] = target: Glucagon receptor (Mus musculus, UniProt Q61606); test: Binding affinity to glucagon receptor in mouse liver membrane by membrane filter assay; format: cell membranes
Chain of Glucagon receptor (Mus musculus, UniProt Q61606) (Q61606 whole entry): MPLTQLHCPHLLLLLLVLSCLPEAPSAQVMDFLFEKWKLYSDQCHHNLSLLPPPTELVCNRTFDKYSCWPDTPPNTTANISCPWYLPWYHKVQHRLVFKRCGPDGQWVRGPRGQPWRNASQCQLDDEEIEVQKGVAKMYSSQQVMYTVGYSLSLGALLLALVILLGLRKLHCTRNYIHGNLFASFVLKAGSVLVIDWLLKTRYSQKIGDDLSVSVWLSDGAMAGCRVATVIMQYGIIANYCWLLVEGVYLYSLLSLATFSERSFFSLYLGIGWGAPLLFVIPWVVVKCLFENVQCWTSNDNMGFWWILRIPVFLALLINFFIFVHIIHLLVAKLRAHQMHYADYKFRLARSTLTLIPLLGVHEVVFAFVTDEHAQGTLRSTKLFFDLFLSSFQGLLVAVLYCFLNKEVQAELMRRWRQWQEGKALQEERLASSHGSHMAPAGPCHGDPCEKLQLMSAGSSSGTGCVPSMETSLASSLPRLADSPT

[5] = Binding affinity to glucagon receptor in monkey liver membrane by membrane filter assay; format: cell membranes, Macaca mulatta
[6] = target: T1, Glucagon receptor (Homo sapiens, UniProt P47871); test: Displacement of [125I]porcine glucagon from human recombinant glucagon receptor expressed in BHK cells by scintillation proximity assay; format: cell-based
T1 sequence (P47871 whole entry): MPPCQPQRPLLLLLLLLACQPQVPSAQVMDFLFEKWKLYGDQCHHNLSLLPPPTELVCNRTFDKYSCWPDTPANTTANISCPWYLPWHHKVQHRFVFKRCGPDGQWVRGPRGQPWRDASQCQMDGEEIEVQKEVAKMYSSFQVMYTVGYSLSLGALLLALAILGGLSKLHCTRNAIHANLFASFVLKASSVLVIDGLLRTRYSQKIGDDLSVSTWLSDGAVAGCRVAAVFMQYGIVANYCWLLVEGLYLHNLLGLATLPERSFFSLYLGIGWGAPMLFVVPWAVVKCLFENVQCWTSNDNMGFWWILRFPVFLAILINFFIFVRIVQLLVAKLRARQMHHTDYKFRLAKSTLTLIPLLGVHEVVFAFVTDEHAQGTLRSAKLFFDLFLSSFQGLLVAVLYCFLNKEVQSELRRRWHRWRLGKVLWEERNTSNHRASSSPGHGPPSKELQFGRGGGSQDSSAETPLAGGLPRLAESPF

[7] = system: Hepatocyte; test: Inhibition of glucagon-stimulated glucose production in human primary hepatocytes preincubated for 10 mins before glucagon addition by NADH-linked hexokinase assay; format: functional, cell-based
In short: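 Cultured primary human hepatocytes were preincubated with compound for 10 min, then glycogenolysis was induced with 5 nM glucagon for 60 min. Glucose in the medium was measured against basal glycogenolysis. Albumin was present in the assay medium. IC50 was calculated from four experiments, mean ± SEM.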

[8] = Oral bioavailability in fasted Beagle dog at 0.5 mg/kg; format: ADME, organism-based, Canis lupus familiaris; settings: in vivo
In short: (§2)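 Separate intravenous and peroral dosing arms per compound, with plasma concentration followed against time. Oral bioavailability (F_po) is reported per compound together with the intravenous half-life and clearance. The dose used for each arm is listed per compound.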

[9] = Tmax in fasted Sprague-Dawley rat at 1.62 mg/kg, iv and 3.04 mg/kg, po; format: ADME, organism-based; settings: in vivo
In short: (§3)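 Plasma concentration–time profiles were recorded after separate intravenous and peroral dosing at the per-compound doses listed. T_max is reported in min alongside C_max (ng/mL), intravenous half-life and clearance ((mL/min)/kg).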

[10] = Binding affinity to glucagon receptor in rabbit liver membrane by membrane filter assay; format: cell membranes, Oryctolagus cuniculus
[11] = target: T2, Gastric inhibitory polypeptide receptor (Homo sapiens, UniProt P48546); test: Binding affinity to human recombinant GIPR expressed in BHK cells by membrane filter assay; format: cell-based
T2 sequence (P48546 whole entry): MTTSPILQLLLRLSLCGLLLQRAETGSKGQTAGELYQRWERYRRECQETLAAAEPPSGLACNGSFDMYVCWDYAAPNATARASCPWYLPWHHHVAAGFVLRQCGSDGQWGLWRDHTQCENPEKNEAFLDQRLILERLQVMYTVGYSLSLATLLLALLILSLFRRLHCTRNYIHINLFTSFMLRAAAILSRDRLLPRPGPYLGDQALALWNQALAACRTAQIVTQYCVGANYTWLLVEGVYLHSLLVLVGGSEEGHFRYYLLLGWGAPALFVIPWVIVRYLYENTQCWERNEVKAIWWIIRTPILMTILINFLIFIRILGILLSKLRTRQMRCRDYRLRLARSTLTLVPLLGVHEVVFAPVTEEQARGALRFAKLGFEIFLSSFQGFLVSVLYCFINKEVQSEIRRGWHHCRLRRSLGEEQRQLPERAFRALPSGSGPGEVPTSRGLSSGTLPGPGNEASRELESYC

[12] = Cmax in fasted Sprague-Dawley rat at 1.62 mg/kg, iv and 3.04 mg/kg, po; format: ADME, organism-based; settings: in vivo
In short: (§4)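 Rats were dosed intravenously and perorally in separate arms, and plasma concentration-time profiles were obtained. Half-life was taken from the iv arm. Clearance, oral bioavailability, Cmax and Tmax were derived from the profiles.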

[13] = Clearance in fasted Sprague-Dawley rat at 1.62 mg/kg, iv and 3.04 mg/kg, po by HTLC-MS/MS analysis; format: ADME, organism-based; settings: in vivo; in short: as §4
[14] = Tmax in fasted Beagle dog at 0.25 mg/kg, iv and 0.5 mg/kg, po; format: ADME, organism-based, Canis lupus familiaris; settings: in vivo; in short: as §3
[15] = Half life in fasted Beagle dog at 0.25 mg/kg, iv; format: ADME, organism-based, Canis lupus familiaris; set-up: dose 0.25 mg/kg, route intravenous; settings: in vivo; in short: as §1
[16] = system: Hepatocyte; test: Inhibition of glucagon-stimulated glucose production in rat primary hepatocytes; format: functional, cell-based
[17] = Half life in monkey at 0.3 to 3 mg/kg, iv; format: ADME, organism-based, Macaca mulatta; set-up: dose 0.3-3 mg/kg, route intravenous; settings: rhesus monkey, in vivo
In short: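 In the anesthetized glucagon-challenged monkey study, compound was given intravenously. Blood samples were assayed for compound, and plasma concentration-time profiles yielded the half-life.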

[18] = Binding affinity to glucagon receptor in dog liver membrane by membrane filter assay; format: cell membranes, Canis lupus familiaris
[19] = target: Glucagon receptor (Rattus norvegicus, UniProt P30082); test: Binding affinity to glucagon receptor in rat liver membrane by membrane filter assay; format: cell membranes
Chain of Glucagon receptor (Rattus norvegicus, UniProt P30082) (P30082 whole entry): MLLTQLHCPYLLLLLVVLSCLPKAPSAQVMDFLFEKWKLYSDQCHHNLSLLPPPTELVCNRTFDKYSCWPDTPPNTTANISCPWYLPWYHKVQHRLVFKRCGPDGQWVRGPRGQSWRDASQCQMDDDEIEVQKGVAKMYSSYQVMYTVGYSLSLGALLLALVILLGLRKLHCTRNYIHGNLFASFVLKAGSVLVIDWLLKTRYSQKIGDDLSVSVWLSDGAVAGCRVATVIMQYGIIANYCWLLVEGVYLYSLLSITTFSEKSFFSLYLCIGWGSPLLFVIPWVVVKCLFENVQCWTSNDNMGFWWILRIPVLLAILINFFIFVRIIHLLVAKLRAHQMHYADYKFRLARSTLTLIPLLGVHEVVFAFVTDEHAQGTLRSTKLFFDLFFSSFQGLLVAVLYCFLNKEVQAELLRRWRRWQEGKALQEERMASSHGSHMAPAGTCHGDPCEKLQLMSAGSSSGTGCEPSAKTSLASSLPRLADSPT

[20] = system: Rhesus monkey; test: Antihyperglycemic activity against glucagon-stimulated glycaemia in iv dosed hyperglucagonaemia/hyperglycaemia monkey model assessed as decrease in plasma glucose level preincubated for 5 mins before glucagon challenge measured after 30 mins; format: functional, organism-based; settings: Macaca mulatta
In short: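 Anesthetized monkeys challenged with exogenous glucagon received compound intravenously. Plasma glucose was followed over time to gauge blockade of glucagon-stimulated glycaemia.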

[21] = Oral bioavailability in fasted Sprague-Dawley rat at 3.04 mg/kg by HTLC-MS/MS analysis; format: ADME, organism-based; settings: in vivo; in short: as §2
[22] = target: T2, Gastric inhibitory polypeptide receptor; test: Displacement of [125I]porcine GIP from human recombinant GIPR receptor expressed in BHK cells by scintillation proximity assay; format: cell-based
[23] = organism: Homo sapiens; test: Selectivity ratio of IC50 for human recombinant glucagon receptor to IC50 for human recombinant GIPR
In short: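 Competition binding of compounds to recombinant human glucagon and GIP receptors on BHK cell membranes, run in parallel as a scintillation proximity assay and, for selected compounds, as a membrane filtration assay.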

[24] = target: T1, Glucagon receptor; test: Binding affinity to human recombinant glucagon receptor expressed in BHK cells by membrane filter assay; format: cell-based
[25] = Half life in fasted Sprague-Dawley rat plasma at 1.62 mg/kg, iv by HTLC-MS/MS analysis; format: ADME, organism-based; set-up: dose 1.62 mg/kg, route intravenous; in short: as §4
[26] = Binding affinity to glucagon receptor in pig liver membrane by membrane filter assay; format: cell membranes, Sus scrofa
[27] = Cmax in fasted Sprague-Dawley rat at 1.49 mg/kg, iv and 3.19 mg/kg, po; format: ADME, organism-based; settings: in vivo; in short: as §4
[28] = Tmax in fasted Sprague-Dawley rat at 1.49 mg/kg, iv and 3.19 mg/kg, po; format: ADME, organism-based; settings: in vivo; in short: as §3
[29] = Half life in fasted Sprague-Dawley rat plasma at 1.49 mg/kg, iv by HTLC-MS/MS analysis; format: ADME, organism-based; set-up: dose 1.49 mg/kg, route intravenous; in short: as §4
[30] = Oral bioavailability in fasted Sprague-Dawley rat at 3.19 mg/kg by HTLC-MS/MS analysis; format: ADME, organism-based; settings: in vivo; in short: as §2
[31] = Clearance in fasted Sprague-Dawley rat at 1.49 mg/kg, iv and 3.19 mg/kg, po; format: ADME, organism-based; settings: in vivo; in short: as §4
[32] = Half life in fasted Sprague-Dawley rat plasma at 1.58 mg/kg, iv by HTLC-MS/MS analysis; format: ADME, organism-based; set-up: dose 1.58 mg/kg, route intravenous; in short: as §4
[33] = Cmax in fasted Sprague-Dawley rat at 1.58 mg/kg, iv and 3.16 mg/kg, po; format: ADME, organism-based; settings: in vivo; in short: as §4
[34] = Tmax in fasted Sprague-Dawley rat at 1.58 mg/kg, iv and 3.16 mg/kg, po; format: ADME, organism-based; settings: in vivo; in short: as §3
[35] = Clearance in fasted Sprague-Dawley rat at 1.58 mg/kg, iv and 3.16 mg/kg, po; format: ADME, organism-based; settings: in vivo; in short: as §4
[36] = Oral bioavailability in fasted Sprague-Dawley rat at 3.16 mg/kg by HTLC-MS/MS analysis; format: ADME, organism-based; settings: in vivo; in short: as §2
[37] = Oral bioavailability in fasted Sprague-Dawley rat at 3.25 mg/kg by HTLC-MS/MS analysis; format: ADME, organism-based; settings: in vivo; in short: as §2
[38] = Cmax in fasted Sprague-Dawley rat at 1.60 mg/kg, iv and 3.25 mg/kg, po by HTLC-MS/MS analysis; format: ADME, organism-based; settings: in vivo; in short: as §4
[39] = Clearance in fasted Sprague-Dawley rat at 1.60 mg/kg, iv and 3.25 mg/kg, po by HTLC-MS/MS analysis; format: ADME, organism-based; settings: in vivo, 1.6 mg/kg; in short: as §4
[40] = Half life in fasted Sprague-Dawley rat plasma at 1.60 mg/kg, iv by HTLC-MS/MS analysis; format: ADME, organism-based; set-up: dose 1.6 mg/kg, route intravenous; settings: 1.6 mg/kg; in short: as §4
[41] = Tmax in fasted Sprague-Dawley rat at 1.60 mg/kg, iv and 3.25 mg/kg, po by HTLC-MS/MS analysis; format: ADME, organism-based; settings: in vivo; in short: as §3

Row | clearance [1] [L/h/kg] | Cmax [2] [µg/mL] | fold change (FC) [3] | IC50 [4] [µM] | IC50 [5] [µM] | IC50 [6] [µM] | bioavailability [8] [%] | IC50 [10] [µM] | IC50 [11] [µM] | Tmax [14] [h] | half-life [15] [h] | IC50 [18] [µM] | IC50 [19] [µM] | IC50 [22] [µM] | fold change (FC) [23] | IC50 [24] [µM] | IC50 [26] [µM] | SMILES | IC50 [7] [µM] | inhibition [16] | further results
1 | 0.134 | 1.25 | > 50 | 0.648 | 0.114 | 0.092 | 141 | 1.6 | 1.1 | 1.5 | 1.73 | 0.155 | 2.7 | 0.99 | 5 | 0.093 | 7 | O=C(O)CCNC(=O)c1ccc(CN(c2ccc(C(F)(F)F)cc2)c2nc(-c3ccc(Cl)cc3)cs2)cc1 | 6.7 | inactive | Tmax [9]: 1.42 h; Cmax [12]: 2.1 µg/mL; clearance [13]: 0.06 L/h/kg; half-life [17]: 5.23 h; Activity [20]: Dose-dependent effect; bioavailability [21]: 58%; half-life [25]: 3.8 h
2 | 0.0468 | 1 | > 50 | 0.552 | 0.072 | 0.092 | 55 |  | 0.48 | 1.47 | 3.92 | 0.096 | 2 | 0.833 | 5 | 0.051 | 5.3 | O=C(O)CCNC(=O)c1ccc(CN(c2ccc(OC(F)(F)F)cc2)c2nc(-c3ccc(C(F)(F)F)cc3)cs2)cc1 | 3.6 | inactive | Cmax [27]: 0.638 µg/mL; Tmax [28]: > 6 h; half-life [29]: 7.57 h; bioavailability [30]: 29%; clearance [31]: 0.12 L/h/kg
3 |  |  | > 50 |  |  | 0.096 |  |  | 0.211 |  |  |  |  | 0.381 | 5 | 0.038 |  | O=C(O)CCNC(=O)c1ccc(CC(c2ccc(Cl)cc2)c2nc(-c3ccc(C(F)(F)F)cc3)cs2)cc1 (centres undefined) |  |  | half-life [32]: 0.4 h; Cmax [33]: 0.117 µg/mL; Tmax [34]: 0.5 h; clearance [35]: 1.68 L/h/kg; bioavailability [36]: 52%
4 | 0.28 | 0.12 | > 50 | 0.372 | 0.051 | 0.076 | 16 | 0.943 | 0.41 | 1.75 | 1.33 | 0.068 | 1.4 | 0.649 | 5 | 0.053 | 4 | O=C(O)CCNC(=O)c1ccc(CN(c2ccc(Cl)cc2)c2nc(-c3ccc(C(F)(F)F)cc3)cs2)cc1 | 2.7 | inactive | bioavailability [37]: 13%; Cmax [38]: 0.216 µg/mL; clearance [39]: 0.3 L/h/kg; half-life [40]: 2.25 h; Tmax [41]: 1.5 h
